# Experimental data reported in ChEMBL document CHEMBL2146480, “Discovery of Phenylaminopyridine Derivatives as Novel HIV-1 Non-nucleoside Reverse Transcriptase Inhibitors” (ACS Med Chem Lett, 2012).
# Legend:
# [1] = system: Human immunodeficiency virus 1; experiment: Antiviral activity against wild type HIV1 LAI infected in human CEM174 cells assessed as inhibition of viral replication preincubated for 1 hr prior to viral infection measured after 5 days; format: functional, organism-based; conditions: Human immunodeficiency virus 1, LAI
# [2] = Cytotoxicity against human CEM174 cells assessed as cell viability; format: cell-based
# Summary of the method: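 Values are geometric means of two determinations, each within 25% of the mean.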
# [3] = Solubility of the compound in distilled water; format: physicochemical
# Summary of the method: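 Solubility was measured on the HCl salt in distilled water.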
# [4] = Solubility of the compound in distilled water at pH 7.4; format: physicochemical
# [5] = Solubility of the compound in distilled water at pH 2.1; format: physicochemical
# [6] = molecular target: Human immunodeficiency virus type 1 reverse transcriptase (Human immunodeficiency virus 1, UniProt Q72547); experiment: Inhibition of RNA-dependent DNA polymerase activity of wild type N-terminal His6x-tagged HIV 1 reverse transcriptase p66/p51 expressed in Escherichia coli (DE3) rosetta cells preincubated for 30 mins by SPA assay
# [7] = molecular target: Human immunodeficiency virus type 1 reverse transcriptase (Human immunodeficiency virus 1, UniProt Q72547, K103N); experiment: Inhibition of RNA-dependent DNA polymerase activity of N-terminal His6x-tagged HIV 1 reverse transcriptase K103N mutant expressed in Escherichia coli (DE3) rosetta cells preincubated for 30 mins by SPA assay
# [8] = molecular target: Human immunodeficiency virus type 1 reverse transcriptase (Human immunodeficiency virus 1, UniProt Q72547, Y181C); experiment: Inhibition of RNA-dependent DNA polymerase activity of N-terminal His6x-tagged HIV 1 reverse transcriptase Y181C mutant expressed in Escherichia coli (DE3) rosetta cells preincubated for 30 mins by SPA assay
# [9] = Volume of distribution in rat at 0.94 mg/kg, iv and 9.44 mg/kg, po; format: ADME, organism-based; conditions: in vivo
# Summary of the method: (§1)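 Rats given a single iv dose of 0.94 mg/kg and a single oral dose of 9.44 mg/kg. Both iv and po formulations were 1.0 mg/mL in 20% HP-β-CD. Vd, oral AUC, F, clearance and t1/2 were derived from plasma exposure.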
# [10] = AUC in rat 9.44 mg/kg, po; format: ADME, organism-based; parameters: dose 9.44 mg/kg, route oral; conditions: plasma; summary of the method: as §1
# [11] = Oral bioavailability in rat at 9.44 mg/kg; format: ADME, organism-based; conditions: in vivo; summary of the method: as §1
# [12] = Clearance in rat at 0.94 mg/kg, iv and 9.44 mg/kg, po; format: ADME, organism-based; conditions: in vivo; summary of the method: as §1
# [13] = Half life in rat at 0.94 mg/kg, iv and 9.44 mg/kg, po; format: ADME, organism-based; conditions: in vivo; summary of the method: as §1
# [14] = Induction of CYP3A4 mRNA expression in human Fa2N-4 cells up to 10 uM after 24 hrs; format: ADME, cell-based; conditions: fa2n-4, 24 h
# [15] = Half life in rat at 1.10 mg/kg, iv and 10.7 mg/kg, po; format: ADME, organism-based; conditions: in vivo
# Summary of the method: (§2)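 Both routes were formulated at 1.0 mg/mL in 50% PEG. Parameters reported are Vd, AUCpo, oral bioavailability, clearance and half-life.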
# [16] = Volume of distribution in rat at 1.10 mg/kg, iv and 10.7 mg/kg, po; format: ADME, organism-based; conditions: in vivo, 1.1 mg/kg; summary of the method: as §2
# [17] = AUC in rat at 10.7 mg/kg, po; format: ADME, organism-based; parameters: dose 10.7 mg/kg, route oral; conditions: plasma; summary of the method: as §2
# [18] = Oral bioavailability in rat at 10.7 mg/kg; format: ADME, organism-based; conditions: in vivo; summary of the method: as §2
# [19] = Clearance in rat at 1.10 mg/kg, iv and 10.7 mg/kg, po; format: ADME, organism-based; conditions: in vivo, 1.1 mg/kg; summary of the method: as §2
# [20] = Half life in rat at 1.19 mg/kg, iv and 10.9 mg/kg, po; format: ADME, organism-based; conditions: in vivo
# Summary of the method: (§3)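 The iv and po formulation was 1.0 mg/mL in 40% PEG. Vd, AUCpo, F, clearance and t1/2 were derived.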
# [21] = Volume of distribution in rat at 1.19 mg/kg, iv and 10.9 mg/kg, po; format: ADME, organism-based; conditions: in vivo; summary of the method: as §3
# [22] = AUC in rat at 10.9 mg/kg, po; format: ADME, organism-based; parameters: dose 10.9 mg/kg, route oral; conditions: plasma; summary of the method: as §3
# [23] = Oral bioavailability in rat at 10.9 mg/kg; format: ADME, organism-based; conditions: in vivo; summary of the method: as §3
# [24] = Clearance in rat at 1.19 mg/kg, iv and 10.9 mg/kg, po; format: ADME, organism-based; conditions: in vivo; summary of the method: as §3
# [25] = system: Human immunodeficiency virus type 1 reverse transcriptase (Human immunodeficiency virus 1), Q72547 [UNDEFINED MUTATION]; experiment: Resistant ratio of IC50 for HIV 1 reverse transcriptase K103N mutant to IC50 for wild type HIV 1 reverse transcriptase
# Summary of the method: (§4)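 Fold resistance is IC50 against the mutant RT divided by IC50 against wild-type RT. Both IC50s come from the RNA-dependent DNA polymerase inhibition assay, each taken as the geometric mean of two determinations.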
# [26] = system: Human immunodeficiency virus 1; experiment: Resistant ratio of IC50 for HIV 1 reverse transcriptase Y181C mutant to IC50 for wild type HIV 1 reverse transcriptase; summary of the method: as §4
# [27] = molecular target: Voltage-gated inwardly rectifying potassium channel KCNH2 (Homo sapiens, UniProt Q12809); experiment: Inhibition of recombinant human ERG channel IKr expressed in CHO cells by patch clamp assay
# Chain of Voltage-gated inwardly rectifying potassium channel KCNH2 (Q12809 whole entry): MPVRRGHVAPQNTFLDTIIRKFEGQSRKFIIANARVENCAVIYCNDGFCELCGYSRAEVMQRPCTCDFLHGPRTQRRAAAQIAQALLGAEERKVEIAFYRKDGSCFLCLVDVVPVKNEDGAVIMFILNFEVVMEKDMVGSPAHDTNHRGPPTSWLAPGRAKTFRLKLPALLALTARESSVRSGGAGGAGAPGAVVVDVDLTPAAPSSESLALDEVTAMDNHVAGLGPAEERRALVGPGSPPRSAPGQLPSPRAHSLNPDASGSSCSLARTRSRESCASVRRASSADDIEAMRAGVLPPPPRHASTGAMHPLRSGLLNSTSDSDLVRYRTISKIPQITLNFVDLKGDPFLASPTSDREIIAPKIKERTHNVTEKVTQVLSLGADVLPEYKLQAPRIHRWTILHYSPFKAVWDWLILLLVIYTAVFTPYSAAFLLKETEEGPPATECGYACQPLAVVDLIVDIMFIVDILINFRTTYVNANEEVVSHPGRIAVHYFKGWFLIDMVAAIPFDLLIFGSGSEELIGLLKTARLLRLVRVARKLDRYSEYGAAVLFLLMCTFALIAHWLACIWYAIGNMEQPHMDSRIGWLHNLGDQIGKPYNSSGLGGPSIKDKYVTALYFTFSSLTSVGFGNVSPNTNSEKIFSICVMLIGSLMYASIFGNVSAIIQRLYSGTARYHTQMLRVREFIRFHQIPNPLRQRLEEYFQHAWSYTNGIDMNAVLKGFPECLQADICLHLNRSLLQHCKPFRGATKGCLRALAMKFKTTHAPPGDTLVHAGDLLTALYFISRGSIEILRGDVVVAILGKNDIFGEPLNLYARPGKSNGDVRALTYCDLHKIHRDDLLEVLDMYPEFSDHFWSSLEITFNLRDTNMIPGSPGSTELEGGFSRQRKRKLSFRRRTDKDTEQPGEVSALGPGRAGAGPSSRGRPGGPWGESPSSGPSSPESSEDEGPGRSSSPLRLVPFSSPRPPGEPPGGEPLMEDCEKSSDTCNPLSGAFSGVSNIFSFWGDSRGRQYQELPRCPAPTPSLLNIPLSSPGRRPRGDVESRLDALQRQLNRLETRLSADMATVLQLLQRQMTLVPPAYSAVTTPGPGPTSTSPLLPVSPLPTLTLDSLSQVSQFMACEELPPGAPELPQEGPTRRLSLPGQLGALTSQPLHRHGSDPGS
smiles,measurement,setting,value
Cc1cccc(C)c1-c1cnnc(NCc2cc(-c3ccccc3)[nH]n2)n1,EC50,[1],3.2 nM
same,CC50,[2],> 10000 nM
Cc1cc(C#N)ccc1-c1ccnc(NCc2n[nH]c3nc(N)ccc23)c1.Cl,solubility,[3],> 4220 µM
Cc1cccc(-c2cnnc(NCc3cc(-c4ccccc4)[nH]n3)n2)c1,EC50,[1],2300 nM
same,CC50,[2],> 10000 nM
Cc1ccccc1-c1cncc(NCc2cc(-c3ccccc3)[nH]n2)n1,EC50,[1],910 nM
same,CC50,[2],> 10000 nM
Cc1cc(C#N)ccc1-c1ccnc(NCc2n[nH]c(-c3ccccn3)c2Cl)c1,EC50,[1],0.2 nM
same,CC50,[2],> 10000 nM
same,solubility,[4],1.1 µM
same,solubility,[5],132 µM
same,IC50,[6],3 nM
same,IC50,[7],16 nM
same,IC50,[8],7.9 nM
same,Vd,[9],1.1 L/kg
same,AUC,[10],67 µM·h
same,bioavailability,[11],127%
same,clearance,[12],8.2 mL/min/kg
same,half-life,[13],2 h
same,Activity,[14],Not Active
N#Cc1cc(Cl)cc(Oc2cc(OCc3n[nH]c4nc(N)ccc34)ccc2Cl)c1,CC50,[2],> 10000 nM
Cc1cc(C#N)ccc1-c1ccnc(NCc2n[nH]c(-c3ccccn3)c2Cl)c1.Cl,solubility,[3],100 µM
Cc1cc(C#N)ccc1-c1ccnc(NCc2cc(-c3ccccc3)[nH]n2)c1,EC50,[1],0.8 nM
same,CC50,[2],> 10000 nM
Cc1ccc(-c2cnnc(NCc3cc(-c4ccccc4)[nH]n3)n2)cc1,EC50,[1],> 10000 nM
same,CC50,[2],> 10000 nM
Cc1cc(C#N)ccc1-c1cncc(NCc2cc(-c3ccccc3)[nH]n2)c1,EC50,[1],16 nM
same,CC50,[2],> 10000 nM
c1ccc(-c2cnnc(NCc3cc(-c4ccccc4)[nH]n3)n2)cc1,EC50,[1],1290 nM
same,CC50,[2],> 10000 nM
Cc1ccccc1-c1cccc(NCc2cc(-c3ccccc3)[nH]n2)c1,EC50,[1],2200 nM
same,CC50,[2],> 10000 nM
Cc1cc(C#N)ccc1-c1ccnc(NCc2n[nH]c3nc(N)ccc23)c1,EC50,[1],1.9 nM
same,CC50,[2],> 10000 nM
same,solubility,[4],0.34 µM
same,solubility,[5],> 884 µM
same,IC50,[6],5.9 nM
same,IC50,[7],36 nM
same,IC50,[8],16 nM
same,half-life,[15],2.5 h
same,Vd,[16],1.26 L/kg
same,AUC,[17],20 µM·h
same,bioavailability,[18],72%
same,clearance,[19],14 mL/min/kg
Cc1ccnc2c1NC(=O)c1cccnc1N2C1CC1 [NEVIRAPINE],EC50,[1],150 nM
same,CC50,[2],> 10000 nM
Cc1ccccc1-c1cnnc(NCc2cc(-c3ccccc3)[nH]n2)n1,EC50,[1],124 nM
same,CC50,[2],> 10000 nM
c1ccc(-c2cc(CNc3nncc(-c4cccc5ccccc45)n3)n[nH]2)cc1,EC50,[1],265 nM
same,CC50,[2],> 10000 nM
Cc1ccccc1-c1ccnc(NCc2cc(-c3ccccc3)[nH]n2)c1,EC50,[1],149 nM
same,CC50,[2],> 10000 nM
Cc1cc(C#N)ccc1-c1ccnc(NCc2n[nH]c(-c3ccccc3)c2Cl)c1,EC50,[1],6.8 nM
same,CC50,[2],> 10000 nM
same,solubility,[4],2.1 µM
same,solubility,[5],45 µM
same,IC50,[6],5.1 nM
same,IC50,[7],11 nM
same,IC50,[8],6.3 nM
same,half-life,[20],3.1 h
same,Vd,[21],2.08 L/kg
same,AUC,[22],34 µM·h
same,bioavailability,[23],71%
same,clearance,[24],8.7 mL/min/kg
Cc1ccccc1-c1cncc(NCc2cc(-c3ccccc3)[nH]n2)c1,EC50,[1],1200 nM
same,CC50,[2],> 10000 nM
Cc1cc(C#N)ccc1-c1ccnc(NCc2n[nH]c3nc(F)ccc23)c1,EC50,[1],0.35 nM
same,CC50,[2],> 10000 nM
same,solubility,[4],1.8 µM
same,IC50,[6],1.9 nM
same,IC50,[7],10 nM
same,IC50,[8],7.7 nM
Cc1ccccc1-c1cccc(NCc2cc(-c3ccccc3)[nH]n2)n1,EC50,[1],> 10000 nM
same,CC50,[2],> 10000 nM
Cc1cc(C#N)ccc1-c1ccnc(NCc2cc(-c3ccccn3)[nH]n2)c1,EC50,[1],3.6 nM
same,CC50,[2],> 10000 nM
same,solubility,[4],0.71 µM
same,solubility,[5],> 545 µM
same,IC50,[6],10 nM
same,IC50,[7],134 nM
same,Ratio IC50,[25],13
same,IC50,[8],84 nM
same,Ratio IC50,[26],8.4
same,IC50,[27],1100 nM
Cc1ccccc1-c1ccnc(NCc2cc(-c3ccccc3)[nH]n2)n1,EC50,[1],366 nM
same,CC50,[2],> 10000 nM
Cc1cc(C#N)ccc1-c1ccnc(NCc2cc(-c3ccccc3)[nH]n2)n1,EC50,[1],4.3 nM
same,CC50,[2],> 10000 nM
Cc1cc(C#N)ccc1-c1ccnc(NCc2n[nH]c3ncccc23)c1,EC50,[1],1.1 nM
same,CC50,[2],> 10000 nM
same,solubility,[4],3.7 µM
same,solubility,[5],> 881 µM
same,IC50,[6],1.2 nM
same,IC50,[7],10 nM
same,IC50,[8],5.6 nM
Cc1cc(C#N)ccc1-c1cnnc(NCc2cc(-c3ccccc3)[nH]n2)n1,EC50,[1],1.7 nM
same,CC50,[2],> 10000 nM
